The ED50 is the dose at which the effect has come halfway, by size or by number of responders. A word on the Ki: it is a dissociation constant, usually derived from enzyme kinetics or from competition with a known ligand. Read a low Ki as a stronger hold on the target.

Test [1] relates to Mus musculus. Put plainly: Inhibition of mescaline effects in mice following p.o. administration. Type of test: functional. The conditions noted are these: po. The method, boiled down: (§1)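 In mice, antagonism of mescaline-induced effects was tested after oral administration. Potency is an ED50 in mg/kg, calculated as free base weight.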
The species entered for test [2] is Mus musculus. The experiment in a line: Ability to block the aggressive behavior caused by prolonged isolation in mouse. Type of test: functional. The procedure, abridged:
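Mice made aggressive by prolonged isolation; compounds dosed orally (po); blocking of aggressive behaviour scored and ED50 derived in mg/kg, expressed as free base weight; values averaged from three measurements, some single measurements.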

Test [3] deals with Rattus norvegicus. The experiment in a line: In vivo 5-HT2 antagonism of 5-HTP-induced head twitch in rat. The format is functional. The procedure, abridged: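 Rats given 5-hydroxytryptophan (5HTP) to induce head twitches, a read-out of in vivo 5HT2 antagonism; compounds given orally (po); ED50 in mg/kg as free base weight; values averaged from three measurements, some single measurements.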

Test [4] concerns Mus musculus. The experiment in a line: Ability to block the aggressive behavior caused by prolonged isolation in mouse (administered po). The format is functional. The procedure, abridged:
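Mice were made aggressive by prolonged isolation. The compound was given orally, and blockade of the aggressive behavior was scored. ED50 is in mg/kg, expressed as free base weight.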

In test [5] the test system is Rattus norvegicus. Put plainly: In vivo antagonism of compound determined by the ability to inhibit 5-HTP-induced head twitch in rat (administered po). The format is functional. The method, boiled down: (§2)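 In rats, head twitches were induced with 5-hydroxytryptophan as an in vivo read-out of 5HT2 antagonism. The compound was dosed po, and inhibition of twitching gave an ED50 (mg/kg, free base weight).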

Test [6] has as its system Mus musculus. The experiment in a line: Antimescaline activity in the mouse (administered po). Type of test: functional. The method, boiled down:
as §1

In test [7] the target is Sigma non-opioid intracellular receptor 1 (Cavia porcellus) (UniProt Q60492). The experiment in a line: Binding affinity for sigma receptor of guinea pig whole brain using [3H]-SKF- 100047 radioligand.
Test [8] has as its system Rattus norvegicus. The experiment in a line: In vivo activity of 5-HTP-induced head twitch in rat as a measure of 5-HT2 antagonism. Type of test: functional. The method, boiled down:
as §2

A value given as a limit tells only on which side of the number the result lay.

Chain of Sigma non-opioid intracellular receptor 1 (Cavia porcellus) (Q60492 whole entry, looked up): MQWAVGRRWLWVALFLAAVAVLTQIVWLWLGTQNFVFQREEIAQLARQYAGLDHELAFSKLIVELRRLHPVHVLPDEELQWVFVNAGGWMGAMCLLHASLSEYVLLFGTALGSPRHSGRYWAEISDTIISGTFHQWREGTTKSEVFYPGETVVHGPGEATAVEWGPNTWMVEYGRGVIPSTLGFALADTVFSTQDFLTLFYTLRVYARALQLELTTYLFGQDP

Take `Cl.O=C1c2ccccc2CCC12CCN(CC1CCCCC1)CC2`: the ED50 with Mus musculus [1] was greater than 10 mg/kg.
Take `Cl.O=C1c2ccccc2CCC12CCN(CCc1ccccc1)CC2`: the ED50 in the test on Mus musculus [1] came out at 10 mg/kg; in the test listed under Mus musculus [2] it was 30 mg/kg; in the test on Rattus norvegicus [3], 10 mg/kg.
`COc1ccc2c(c1)CCC(C1CCN(CCc3ccccc3)CC1)C2=O` (configuration not stated) displayed an ED50 in the test with Mus musculus [1] of 6.5 mg/kg.
Same read-out and setting: the same measure for `Cl.O=C1c2ccccc2CCC12CCN(Cc1ccc([N+](=O)[O-])cc1)CC2`: greater than 10 mg/kg.
As to `c1ccc(CN2CCC3(CCCc4ccccc43)CC2)cc1`, the ED50 with Mus musculus [4], in the test with Rattus norvegicus [5] and with Mus musculus [6] was greater than 30 mg/kg in each case.
As for `Cl.O=C1c2ccccc2CCC1C1CCN(Cc2ccccc2)CC1` (configuration not stated), the 50% effect level in the test on Mus musculus [1] (ED50) was put at a dose of 4.5 mg/kg.
On the same count and under the same terms, the same measure for `Br.O=C1c2ccccc2CCC1C1CCN(CC2CC2)CC1` (configuration not stated): greater than 10 mg/kg; for `Cc1ccc(CN2CCC(C3CCc4ccccc4C3=O)CC2)cc1.O` (configuration not stated): greater than 10 mg/kg.
In test [7], `Br.O=C(CC1CCN(CC2CC2)CC1)c1ccc(F)cc1` came in with a Ki of 10 nM. Moreover, the values for the ED50 in the test listed under Mus musculus [2], in the test with Rattus norvegicus [3] and in the test on Mus musculus [6] were 1.9 mg/kg, 1.8 mg/kg and 0.35 mg/kg, respectively.
In the case of `O=C(O)/C=C/C(=O)O.O=C1c2c(F)cc(F)cc2CCC12CCN(CCc1ccccc1)CC2`, the ED50 with Mus musculus [1] was greater than 10 mg/kg.
On the same count and under the same terms, the same measure for `Cl.O=C(CCCN1CCC2(CCc3ccccc3C2=O)CC1)c1ccc(F)cc1`: 0.65 mg/kg; for `OC1CCc2ccccc2C12CCN(CCc1ccccc1)CC2` (configuration not stated): greater than 30 mg/kg.
Take `O=C1c2ccc(F)cc2CCC1C1CCN(CCc2ccccc2)CC1` (configuration not stated): in the test with Mus musculus [6], the 50% effect level (ED50) was put at a dose of 1.9 mg/kg.
Regarding `Cl.O=C1c2ccc(Cl)cc2CCC1C1CCN(CCc2ccccc2)CC1` (configuration not stated), it took a dose of 5.4 mg/kg to reach the 50% effect level in the test on Mus musculus [1] (ED50).
On to `Cl.O=C1c2ccccc2CCC1C1CCN(Cc2ccc(C(F)(F)F)cc2)CC1` (configuration not stated), for which, in the test with Mus musculus [6], the 50% effective dose (ED50) is greater than 10 mg/kg.
Still for that read-out and setting: the same measure for `CC(C)(C)c1ccc(CN2CCC(C3CCc4ccccc4C3=O)CC2)cc1` (configuration not stated): greater than 10 mg/kg.
Consider `O=C(O)CC(O)C(=O)O.O=C1c2ccccc2CCC12CCN(Cc1ccc3ccccc3c1)CC2`, for which, in the test on Mus musculus [1], the ED50 is greater than 10 mg/kg.
The same measure, in the same setting: the same measure for `O=C1CCc2ccccc2C12CCN(CCc1ccccc1)CC2`: greater than 30 mg/kg.
As for `C[C@@H]1CN(CCCn2c3ccccc3c3ccccc32)C[C@H](C)N1` [RIMCAZOLE], the ED50 in the test listed under Mus musculus [2] came to 48 mg/kg; with Mus musculus [6], 22 mg/kg.
Take `Cl.O=C1c2cccc(F)c2CCC1C1CCN(CCc2ccccc2)CC1` (configuration not stated): in the test with Mus musculus [1], it took a dose of 6.8 mg/kg to reach the 50% effect level (ED50).
In turn, `Br.O=C1c2ccccc2CCC1C1CCN(CCc2ccccc2)CC1` (configuration not stated) yielded an ED50 with Mus musculus [6] of 6.4 mg/kg.
`O=C1c2ccc(Cl)cc2CCC12CCN(CCc1ccccc1)CC2` displayed an ED50 in the test on Mus musculus [1] of 10 mg/kg.
Compound `Cl.O=C1c2ccccc2CCC12CCN(Cc1ccc(F)cc1)CC2` had an ED50 in the test with Mus musculus [6] greater than 10 mg/kg.
With `CN1CCC2(CCc3ccccc3C2=O)CC1.Cl`, the ED50 with Mus musculus [1] is greater than 10 mg/kg.
The compound `Br.CC(C1CC1)N1CCC(C2CCc3ccccc3C2=O)CC1` (configuration not stated) returned an ED50 in the test with Mus musculus [6] greater than 30 mg/kg.
`Cl.O=C1c2ccccc2CCC1C1CCN(Cc2ccc(F)cc2)CC1` (configuration not stated): the ED50 with Mus musculus [6] worked out at 10 mg/kg.
`O=C1c2ccc(F)cc2CCC1C1CCN(Cc2ccccc2)CC1` (configuration not stated) gave an ED50 with Mus musculus [1] greater than 10 mg/kg.
For the compound `COc1ccc(CN2CCC3(CCc4ccccc4C3=O)CC2)cc1.Cl`, the ED50 in the test with Mus musculus [6] was greater than 10 mg/kg.
With `Cl.OC1c2ccccc2CCC12CCN(CCc1ccccc1)CC2` (configuration not stated), the ED50 with Mus musculus [1] was 0.064 mg/kg; in the test filed under Mus musculus [2], 10 mg/kg; in the test on Rattus norvegicus [8], 0.07 mg/kg.
As for `O=C(O)CC(O)C(=O)O.O=C1c2ccccc2CCC12CCN(Cc1ccc(C(F)(F)F)cc1)CC2`, the ED50 in the test with Mus musculus [6] is greater than 10 mg/kg.
As to `CC(C)(C)c1ccc(CN2CCC3(CCc4ccccc4C3=O)CC2)cc1.Cl`, the ED50 in the test on Mus musculus [1] was greater than 10 mg/kg.
Still for that read-out and setting: under `Cl.O=C1c2ccccc2CCC12CCN(Cc1ccccc1)CC2` stands greater than 10 mg/kg.
